Series [1] in a line: Extraction ratio in mouse liver microsomes at 1 uM by LC/MS/MS analysis. Type of series: ADME, Microsome. The following applies: read-out: ERH.
The target of series [2] is T1, P2X purinoceptor 7 (Mus musculus, UniProt Q9Z1M0).
T1 sequence (Q9Z1M0 whole entry): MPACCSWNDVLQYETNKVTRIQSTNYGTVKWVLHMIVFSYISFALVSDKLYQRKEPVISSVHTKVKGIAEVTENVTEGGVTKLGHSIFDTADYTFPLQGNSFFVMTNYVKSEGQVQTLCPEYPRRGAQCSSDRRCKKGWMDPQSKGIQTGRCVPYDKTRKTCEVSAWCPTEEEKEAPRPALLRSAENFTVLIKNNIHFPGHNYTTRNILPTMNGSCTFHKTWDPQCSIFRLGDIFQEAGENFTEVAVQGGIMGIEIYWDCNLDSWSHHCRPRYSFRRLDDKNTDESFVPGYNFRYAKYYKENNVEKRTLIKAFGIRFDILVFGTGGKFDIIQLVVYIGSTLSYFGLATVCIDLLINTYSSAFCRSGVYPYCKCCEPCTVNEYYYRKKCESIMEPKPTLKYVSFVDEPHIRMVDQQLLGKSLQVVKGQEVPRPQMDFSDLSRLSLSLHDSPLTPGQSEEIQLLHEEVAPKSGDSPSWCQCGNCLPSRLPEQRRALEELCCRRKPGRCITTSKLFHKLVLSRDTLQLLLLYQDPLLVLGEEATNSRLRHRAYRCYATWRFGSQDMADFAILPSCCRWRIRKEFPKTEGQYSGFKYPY
Briefly: Antagonist activity at mouse P2X7 receptor assessed as inhibition of ATP-induced Ca2+ flux by FLIPR assay. (A change in cytosolic calcium serves as a functional read-out for many receptors and channels.)

Series [3] concerns Rattus norvegicus. Put plainly: Ex-vivo P2X7 receptor occupancy in sc dosed Sprague-Dawley rat brain assessed as inhibition of [3H]A804598 binding after 15 mins by autoradiographic analysis. Type of series: functional.
Series [4] in a line: Extraction ratio in rat liver microsomes at 1 uM by LC/MS/MS analysis. It is filed as ADME, Microsome. The following applies: read-out: ERH. In general terms: Microsomes from liver hold many membrane-bound enzymes, among them those of drug oxidation.
Series [5] deals with T2, P2X purinoceptor 7 (Rattus norvegicus, UniProt Q64663).
T2 sequence (Q64663 whole entry): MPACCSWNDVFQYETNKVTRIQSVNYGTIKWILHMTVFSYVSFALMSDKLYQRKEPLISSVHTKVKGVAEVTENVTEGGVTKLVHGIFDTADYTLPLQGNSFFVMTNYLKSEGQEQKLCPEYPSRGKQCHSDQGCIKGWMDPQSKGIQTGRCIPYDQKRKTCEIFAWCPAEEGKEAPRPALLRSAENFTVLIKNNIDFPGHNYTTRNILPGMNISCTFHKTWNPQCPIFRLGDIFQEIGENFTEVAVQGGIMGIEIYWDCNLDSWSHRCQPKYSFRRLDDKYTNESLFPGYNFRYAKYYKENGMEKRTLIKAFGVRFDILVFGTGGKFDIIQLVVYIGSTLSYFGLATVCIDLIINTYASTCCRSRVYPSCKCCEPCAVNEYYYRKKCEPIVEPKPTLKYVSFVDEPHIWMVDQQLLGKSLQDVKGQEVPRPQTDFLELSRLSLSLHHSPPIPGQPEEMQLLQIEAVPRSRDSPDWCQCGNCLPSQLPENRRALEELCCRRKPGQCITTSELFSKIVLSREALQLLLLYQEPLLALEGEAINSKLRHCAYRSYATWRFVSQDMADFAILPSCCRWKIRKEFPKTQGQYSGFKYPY
Put plainly: Antagonist activity at rat P2X7 receptor assessed as inhibition of ATP-induced Ca2+ flux by FLIPR assay.

The test system of series [6] is Rattus norvegicus. Put plainly: Ex-vivo P2X7 receptor occupancy in Sprague-Dawley rat brain assessed as inhibition of [3H]A804598 binding at 30 mg/kg, sc after 2 hrs by autoradiographic analysis relative to control. Type of series: functional. The following applies: route subcutaneous. The method, boiled down: (§1)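 Rat brain P2X7 occupancy by ex vivo autoradiography after one 30 mg/kg subcutaneous dose, followed over time. Plasma and brain drug levels were measured at the same time points. n = 3 per time point, mean ± SEM.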

Series [7] in a line: Protein binding in rat brain. It is filed as ADME, tissue-based. As to conditions: brain tissue, read-out: PB (converted).
The target in series [8] is T3, P2X purinoceptor 7 (Homo sapiens, UniProt Q99572).
T3 sequence (Q99572 whole entry): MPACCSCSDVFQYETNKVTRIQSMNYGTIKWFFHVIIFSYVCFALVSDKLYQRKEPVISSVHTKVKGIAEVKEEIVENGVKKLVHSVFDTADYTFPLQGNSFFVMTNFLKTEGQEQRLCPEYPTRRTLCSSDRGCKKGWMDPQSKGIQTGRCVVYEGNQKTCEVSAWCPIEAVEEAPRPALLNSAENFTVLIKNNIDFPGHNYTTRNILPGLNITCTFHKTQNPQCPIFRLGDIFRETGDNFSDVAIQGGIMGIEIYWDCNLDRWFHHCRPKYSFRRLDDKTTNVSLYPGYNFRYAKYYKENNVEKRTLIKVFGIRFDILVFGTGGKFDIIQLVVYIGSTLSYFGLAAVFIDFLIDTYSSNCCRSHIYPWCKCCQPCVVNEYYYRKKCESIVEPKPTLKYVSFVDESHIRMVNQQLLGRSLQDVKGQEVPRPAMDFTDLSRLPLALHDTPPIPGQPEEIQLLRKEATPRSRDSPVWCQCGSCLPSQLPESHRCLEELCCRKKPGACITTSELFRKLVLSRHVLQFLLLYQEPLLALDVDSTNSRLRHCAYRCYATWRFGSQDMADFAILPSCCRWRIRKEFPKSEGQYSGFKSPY
Put plainly: Antagonist activity at P2X7 receptor in human PBMC assessed as inhibition of BzATP-induced IL1beta release incubated 30 mins prior to BzATP-challenge measured after 1.5 hrs by ELISA. For orientation: In an ELISA, binding on a coated surface is turned into a signal by an enzyme label.

Series [9] can be described thus: Extraction ratio in human liver microsomes at 1 uM by LC/MS/MS analysis. It is filed as ADME, Microsome. The following applies: read-out: ERH.
Series [10] in a line: Plasma protein binding in human by equilibrium dialysis method. It is filed as ADME, cell-free. As to conditions: read-out: PPB (converted).
For series [11], the system named is Rattus norvegicus. Put plainly: Ex-vivo P2X7 receptor occupancy in Sprague-Dawley rat brain assessed as inhibition of [3H]A804598 binding at 30 mg/kg, sc by autoradiographic analysis. Further details: dose 30 mg/kg. Type of series: functional, organism-based. The method, boiled down:
as §1

Series [12] addresses T3, P2X purinoceptor 7. Put plainly: Antagonist activity at P2X7 receptor in human whole blood assessed as inhibition of BzATP-induced IL1beta release incubated 30 mins prior to BzATP-challenge measured after 1.5 hrs by ELISA.
For series [13], the target named is Sodium-dependent serotonin transporter (Rattus norvegicus, UniProt P31652). Put plainly: Displacement of [3H]-Citalopram from SERT in rat brain after 60 mins by scintillation counting analysis. It is filed as tissue-based.
Chain of Sodium-dependent serotonin transporter (Rattus norvegicus, UniProt P31652) (P31652 whole entry): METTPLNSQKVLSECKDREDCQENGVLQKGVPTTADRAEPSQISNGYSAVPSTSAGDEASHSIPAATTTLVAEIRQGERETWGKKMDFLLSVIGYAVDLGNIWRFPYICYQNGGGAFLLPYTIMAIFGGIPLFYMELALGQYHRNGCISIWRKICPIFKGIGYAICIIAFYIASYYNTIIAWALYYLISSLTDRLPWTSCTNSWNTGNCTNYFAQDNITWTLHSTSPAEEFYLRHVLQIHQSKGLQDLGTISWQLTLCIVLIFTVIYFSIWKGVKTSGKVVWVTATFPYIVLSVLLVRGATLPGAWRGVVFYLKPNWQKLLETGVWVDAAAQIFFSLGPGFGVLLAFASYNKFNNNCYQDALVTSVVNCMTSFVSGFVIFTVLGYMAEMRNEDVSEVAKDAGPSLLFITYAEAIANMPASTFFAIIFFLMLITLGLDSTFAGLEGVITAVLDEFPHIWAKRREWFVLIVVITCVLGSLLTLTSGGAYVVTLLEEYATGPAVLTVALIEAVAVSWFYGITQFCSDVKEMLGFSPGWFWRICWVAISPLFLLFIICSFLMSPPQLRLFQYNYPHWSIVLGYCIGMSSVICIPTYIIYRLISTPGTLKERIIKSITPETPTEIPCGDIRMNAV
Series [14] in a line: Solubility of the compound at pH 2. Type of series: physicochemical. The following applies: buffer.
Series [15] has as its target T3, P2X purinoceptor 7. Put plainly: Displacement of [3H]-A804598 from human recombinant P2X7 receptor expressed in human 1321N1 cell membranes after 1 hr by […].
Series [16] in a line: Plasma protein binding in rat by equilibrium dialysis method. Type of series: ADME, cell-free. The following applies: read-out: PPB (converted).
Series [17] concerns the target T2, P2X purinoceptor 7. Put plainly: Antagonist activity at rat P2X7 receptor by radioligand binding assay.
Series [18] in a line: Solubility of the compound at pH 7. It is filed as physicochemical. As to conditions: buffer.
The subject of series [19] is Rattus norvegicus. Put plainly: Ex-vivo P2X7 receptor occupancy in sc dosed Sprague-Dawley rat brain assessed as inhibition of [3H]A804598 binding after 120 mins by autoradiographic analysis. It is filed as functional.
For series [20], the target named is T4, Sodium-dependent dopamine transporter (Homo sapiens, UniProt Q01959). Put plainly: Inhibition of human dopamine transporter at 1 uM relative to control.
T4 sequence (Q01959 whole entry): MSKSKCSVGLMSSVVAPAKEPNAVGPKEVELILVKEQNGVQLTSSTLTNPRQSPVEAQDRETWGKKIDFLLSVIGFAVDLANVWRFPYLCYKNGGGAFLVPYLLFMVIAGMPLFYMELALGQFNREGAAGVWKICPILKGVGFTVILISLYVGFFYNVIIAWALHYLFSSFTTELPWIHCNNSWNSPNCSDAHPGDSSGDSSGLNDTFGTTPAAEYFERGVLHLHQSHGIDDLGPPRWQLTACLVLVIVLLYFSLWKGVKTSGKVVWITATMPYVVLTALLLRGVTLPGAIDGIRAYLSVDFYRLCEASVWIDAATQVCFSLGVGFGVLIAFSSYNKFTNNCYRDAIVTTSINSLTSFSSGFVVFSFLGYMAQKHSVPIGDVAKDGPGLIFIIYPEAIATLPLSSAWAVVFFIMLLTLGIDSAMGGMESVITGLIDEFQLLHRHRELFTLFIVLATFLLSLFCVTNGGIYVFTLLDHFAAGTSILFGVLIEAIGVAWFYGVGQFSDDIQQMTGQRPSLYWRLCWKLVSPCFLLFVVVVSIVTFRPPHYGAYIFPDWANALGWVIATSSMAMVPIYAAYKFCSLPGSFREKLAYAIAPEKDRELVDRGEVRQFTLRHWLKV
For series [21], the system named is Rattus norvegicus. Briefly: Ex-vivo P2X7 receptor occupancy in Sprague-Dawley rat brain assessed as inhibition of [3H]A804598 binding at 10 mg/kg, sc by autoradiographic analysis. Type of series: functional, organism-based. Also noted: dose 10 mg/kg. The method, boiled down:
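Single subcutaneous dose given to rats; P2X7 occupancy in brain was assessed ex vivo by autoradiography at several times after dosing, with plasma and brain drug levels measured in parallel. n = 3 per time point, mean ± SEM.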

A short description of series [22]: Apparent permeability from apical to basolateral side in human Caco2 cells at 1 uM after 60 mins by LC/MS/MS analysis. Type of series: ADME, cell-based. The following applies: Caco-2.
For series [23], the species on record is Rattus norvegicus. Put plainly: Ex-vivo SERT occupancy in Sprague-Dawley rat by autoradiographic analysis. Type of series: functional.
Series [24] in a line: Inhibition of rat nACHR.
In series [25] the target is T5, Substance-K receptor (Homo sapiens) (UniProt P21452).
T5 sequence (whole entry): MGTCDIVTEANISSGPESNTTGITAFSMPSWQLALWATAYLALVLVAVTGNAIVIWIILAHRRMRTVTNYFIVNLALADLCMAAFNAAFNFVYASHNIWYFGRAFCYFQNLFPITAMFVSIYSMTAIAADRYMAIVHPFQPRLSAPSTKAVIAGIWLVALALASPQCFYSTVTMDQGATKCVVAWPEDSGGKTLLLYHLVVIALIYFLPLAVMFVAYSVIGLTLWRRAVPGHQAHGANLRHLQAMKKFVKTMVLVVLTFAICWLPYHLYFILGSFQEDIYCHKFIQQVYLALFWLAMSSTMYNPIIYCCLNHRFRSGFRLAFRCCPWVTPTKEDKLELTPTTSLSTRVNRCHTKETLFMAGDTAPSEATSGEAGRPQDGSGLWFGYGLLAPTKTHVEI
Briefly: Inhibition of human NK2 receptor at 1 uM relative to control.

For series [26], the species on record is Rattus norvegicus. Briefly: Inhibition of rat nACHR at 1 uM relative to control.
Series [27] deals with T3, P2X purinoceptor 7. Briefly: Antagonist activity at human recombinant P2X7 receptor expressed in human 1321N1 cells assessed as inhibition of BzATP-induced Ca2+ flux after 30 mins by FLIPR assay. It is filed as cell-based.
The nature of series [28]: Apparent permeability from basolateral to apical side in human Caco2 cells at 1 uM after […] by LC/MS/MS analysis. As to conditions: Caco-2. Type of series: ADME, cell-based.
For series [29], the target named is T4, Sodium-dependent dopamine transporter. Put plainly: Inhibition of human dopamine transporter.
Series [30] deals with Sodium-dependent serotonin transporter (Homo sapiens, UniProt P31645). Briefly: Displacement of [3H]-Citalopram from human SERT expressed in human HEK293 cells after 1 hr by scintillation counting analysis. It is filed as cell-based.
Chain of Sodium-dependent serotonin transporter (Homo sapiens, UniProt P31645) (P31645 whole entry): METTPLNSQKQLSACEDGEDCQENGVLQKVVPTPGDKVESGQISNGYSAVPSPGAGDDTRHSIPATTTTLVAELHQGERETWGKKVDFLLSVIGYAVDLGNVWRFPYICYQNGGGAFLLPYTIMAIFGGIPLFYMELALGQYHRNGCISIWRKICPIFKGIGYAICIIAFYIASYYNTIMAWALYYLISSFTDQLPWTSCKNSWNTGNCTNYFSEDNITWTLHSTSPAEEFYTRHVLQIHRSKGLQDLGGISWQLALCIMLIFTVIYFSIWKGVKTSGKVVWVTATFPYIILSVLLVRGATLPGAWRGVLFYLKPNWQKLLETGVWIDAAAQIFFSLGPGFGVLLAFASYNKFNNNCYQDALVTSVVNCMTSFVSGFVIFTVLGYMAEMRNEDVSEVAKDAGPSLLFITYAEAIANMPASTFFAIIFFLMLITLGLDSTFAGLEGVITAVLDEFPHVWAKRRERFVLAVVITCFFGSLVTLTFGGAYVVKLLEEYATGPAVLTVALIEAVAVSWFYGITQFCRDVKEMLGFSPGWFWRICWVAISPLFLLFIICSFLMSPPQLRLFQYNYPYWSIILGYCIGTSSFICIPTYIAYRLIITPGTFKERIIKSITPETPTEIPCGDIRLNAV

The structures appear in SMILES notation. Values after ≈ are worked out from the molar mass of the structure shown. Active and inactive are the calls of the source. No cut-off for these calls is given here.

`O=C(NCC1(N2CCN(c3ccccc3)CC2)CCOCC1)c1cccnc1Sc1ccccc1`: the hepatic extraction ratio at 1 µM in series [1] was more than 0.93; in [4] it was more than 0.92; in [9], more than 0.95. Further, the IC50 at P2X purinoceptor 7 [2] was 0.0316 µM; on P2X purinoceptor 7 [5], 0.0631 µM; at P2X purinoceptor 7 [8], 0.0251 µM; at P2X purinoceptor 7 [12], 0.2 µM. For the same molecule, in the series on Rattus norvegicus [3], the ED50 is 2.5 mg/kg. Further, in the series on Rattus norvegicus [6], the Occ was more than 50%. In addition, the fraction unbound in [7] is 0.017; in [10] it was 0.022; in [16], 0.029. The outcome in the series on Rattus norvegicus [11] was Active. Further, the Ki was 3.16 µM in series [13], 0.0126 µM on P2X purinoceptor 7 [15] and 0.002 µM at P2X purinoceptor 7 [17]. Moreover, the solubility was 400 µM (≈ 195 µg/mL) in series [14] and 31 µM (≈ 15.1 µg/mL) in series [18].

On to `CN1CCc2c(cccc2C(=O)NCC2(N3CCN(c4ccccc4)CC3)CCCCC2)C1`, for which the hepatic extraction ratio at 1 µM in series [1] came out at 0.9; in series [4], 0.86; in series [9] it was 0.9. The figures for the ED50 with Rattus norvegicus [19] and in the series listed under Rattus norvegicus [23] were 0.3 mg/kg and 24 mg/kg, respectively. Also, the inhibition came out at 93% in [20], 68% in series [25] and 54% in the series filed under Rattus norvegicus [26]. The IC50 on P2X purinoceptor 7 [2] was 0.0794 µM; on P2X purinoceptor 7 [5], 0.0158 µM; in [24], 0.91 µM; at P2X purinoceptor 7 [8], 0.0398 µM; on P2X purinoceptor 7 [12], 0.2 µM; at P2X purinoceptor 7 [27] it was 0.02 µM. The IC50 in series [29] turned out to be 0.29 µM. The result in the series with Rattus norvegicus [21] was Active. Besides, the Papp A→B at 1 h, 1 µM in series [22] was 11 ×10⁻⁶ cm/s. Further, the fraction unbound is 0.024 in series [7], 0.165 in [10] and 0.044 in series [16]. Besides, the Ki in series [13] was 0.02 µM; at P2X purinoceptor 7 [15] it was 0.0126 µM; on P2X purinoceptor 7 [17], 0.000794 µM; in series [30], 0.0158 µM. Also, the results for the solubility in series [14] and in [18] were 95 µM (≈ 42.4 µg/mL) and 90 µM (≈ 40.2 µg/mL), respectively. Also, the basolateral-to-apical permeability (Papp B→A) at 1 µM in series [28] came to 2.1 ×10⁻⁶ cm/s.

For orientation: IC50 means the concentration at which inhibition is half-maximal. For orientation: ED50 means the midpoint of the dose-response relation. The Ki is a measure of affinity in units of concentration, obtained from inhibition or displacement. Broadly, the solubility is the concentration that dissolves in the medium under given conditions. Lower therefore signals little dissolved substance. The inhibition is the drop in the measured response relative to a control, in per cent. High values mean strong suppression, low ones little suppression. Usually Papp A→B stands for how fast a substance crosses the layer from the apical side. The term Papp B→A denotes how fast a substance crosses the layer from the basolateral side.

These data come from ChEMBL document CHEMBL2331410, “Synthesis and Pharmacological Characterization of Two Novel, Brain Penetrating P2X7 Antagonists” (ACS Med Chem Lett, 2013).
